# Measurements taken from the M2OR odorant receptor database.
# How the values were obtained:
# Conditions in all cases: stereoisomer not certain
# [1] = tested on: O4F15 A272T
# How it was run: (§1)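 Each entry records the cell line, G-protein, co-transfected protein and tags used. Methods varied with the source, often transient luciferase assays in mammalian cell lines. A receptor–molecule pair is called responsive (active) if the original authors judged its signal statistically different from baseline and non-responsive (inactive) otherwise.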
# [2] = tested on: O4F15 S149F
# How it was run: as §1
# [3] = tested on: O4F17
# How it was run: as §1
# Target sequence in this assay (as listed by the source): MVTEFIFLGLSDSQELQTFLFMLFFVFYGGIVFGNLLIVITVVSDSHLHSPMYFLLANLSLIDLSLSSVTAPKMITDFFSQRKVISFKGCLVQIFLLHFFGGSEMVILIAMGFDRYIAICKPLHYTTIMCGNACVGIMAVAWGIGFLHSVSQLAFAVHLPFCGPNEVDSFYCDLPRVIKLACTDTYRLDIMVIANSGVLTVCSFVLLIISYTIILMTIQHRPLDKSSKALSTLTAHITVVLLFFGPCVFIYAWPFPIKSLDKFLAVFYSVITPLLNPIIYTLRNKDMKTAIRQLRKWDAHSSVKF
# [4] = tested on: O4F17; remark: listed apart in the source
# How it was run: as §1
# Target sequence in this assay (as listed by the source): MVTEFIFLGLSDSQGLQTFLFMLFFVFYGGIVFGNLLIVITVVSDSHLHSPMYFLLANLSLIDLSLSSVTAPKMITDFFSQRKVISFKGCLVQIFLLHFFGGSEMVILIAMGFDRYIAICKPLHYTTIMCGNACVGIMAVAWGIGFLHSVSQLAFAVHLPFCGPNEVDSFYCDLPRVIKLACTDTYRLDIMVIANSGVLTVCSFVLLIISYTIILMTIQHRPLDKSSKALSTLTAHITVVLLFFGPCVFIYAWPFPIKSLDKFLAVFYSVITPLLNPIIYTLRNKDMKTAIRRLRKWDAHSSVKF
# [5] = tested on: O4F21 F44L
# Sequence of O4F21 F44L (as listed by the source, stated change not applied): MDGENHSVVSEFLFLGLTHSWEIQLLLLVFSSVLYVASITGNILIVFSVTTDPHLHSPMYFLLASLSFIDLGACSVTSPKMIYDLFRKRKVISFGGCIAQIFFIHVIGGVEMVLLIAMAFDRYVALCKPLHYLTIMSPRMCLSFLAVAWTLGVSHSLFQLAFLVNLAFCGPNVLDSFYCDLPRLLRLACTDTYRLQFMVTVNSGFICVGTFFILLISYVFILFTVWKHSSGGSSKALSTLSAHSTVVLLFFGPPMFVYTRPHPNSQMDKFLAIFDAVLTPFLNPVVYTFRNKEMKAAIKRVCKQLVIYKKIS
# How it was run: as §1
# [6] = tested on: O51A7 E8D
# How it was run: as §1
# [7] = tested on: O51B2 C120R C209S P283S
# How it was run: as §1
# [8] = tested on: O51B4 M147T
# Sequence of O51B4 M147T (as listed by the source, stated change not applied): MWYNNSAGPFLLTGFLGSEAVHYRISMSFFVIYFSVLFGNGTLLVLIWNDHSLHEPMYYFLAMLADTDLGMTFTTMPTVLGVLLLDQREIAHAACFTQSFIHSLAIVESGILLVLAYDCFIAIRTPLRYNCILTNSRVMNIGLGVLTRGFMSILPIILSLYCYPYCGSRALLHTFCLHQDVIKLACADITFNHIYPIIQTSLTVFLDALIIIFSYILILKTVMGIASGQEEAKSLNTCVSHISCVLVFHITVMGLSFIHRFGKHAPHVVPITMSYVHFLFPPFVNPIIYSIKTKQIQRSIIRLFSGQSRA
# How it was run: as §1
# [9] = tested on: O51B4
# Sequence of O51B4 (as listed by the source): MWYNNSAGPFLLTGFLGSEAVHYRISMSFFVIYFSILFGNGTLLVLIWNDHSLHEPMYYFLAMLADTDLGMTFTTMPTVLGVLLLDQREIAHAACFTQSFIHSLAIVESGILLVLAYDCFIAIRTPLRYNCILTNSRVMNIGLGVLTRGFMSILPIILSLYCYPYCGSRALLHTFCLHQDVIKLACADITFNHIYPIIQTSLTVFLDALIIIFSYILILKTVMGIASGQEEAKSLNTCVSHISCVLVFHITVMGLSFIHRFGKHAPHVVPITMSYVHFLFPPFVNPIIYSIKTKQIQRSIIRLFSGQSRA
# How it was run: as §1
# [10] = tested on: O51B5 G5S I102T P160L
# How it was run: as §1
# [11] = tested on: O51D1 I89V
# Sequence of O51D1 I89V (as listed by the source, stated change not applied): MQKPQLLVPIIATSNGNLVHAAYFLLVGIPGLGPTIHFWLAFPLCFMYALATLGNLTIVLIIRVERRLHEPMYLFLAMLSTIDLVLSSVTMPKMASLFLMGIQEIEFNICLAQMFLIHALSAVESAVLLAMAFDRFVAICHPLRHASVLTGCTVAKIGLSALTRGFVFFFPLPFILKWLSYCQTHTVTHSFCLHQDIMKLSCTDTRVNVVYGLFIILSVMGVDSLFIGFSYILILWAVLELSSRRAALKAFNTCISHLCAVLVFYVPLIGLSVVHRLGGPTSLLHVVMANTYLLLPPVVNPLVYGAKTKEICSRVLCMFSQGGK
# How it was run: as §1
# [12] = tested on: O51F1
# How it was run: as §1
# Target sequence in this assay (as listed by the source): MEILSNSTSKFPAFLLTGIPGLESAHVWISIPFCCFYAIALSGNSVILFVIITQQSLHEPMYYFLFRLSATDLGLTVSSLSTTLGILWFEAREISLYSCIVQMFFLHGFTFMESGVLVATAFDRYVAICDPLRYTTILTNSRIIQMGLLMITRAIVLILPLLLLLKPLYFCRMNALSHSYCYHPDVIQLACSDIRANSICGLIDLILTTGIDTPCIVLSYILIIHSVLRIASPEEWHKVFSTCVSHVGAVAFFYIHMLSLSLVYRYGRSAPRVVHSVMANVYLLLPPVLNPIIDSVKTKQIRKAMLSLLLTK
# [13] = tested on: O51F1; remark: listed apart in the source
# How it was run: as §1
# Target sequence in this assay (as listed by the source): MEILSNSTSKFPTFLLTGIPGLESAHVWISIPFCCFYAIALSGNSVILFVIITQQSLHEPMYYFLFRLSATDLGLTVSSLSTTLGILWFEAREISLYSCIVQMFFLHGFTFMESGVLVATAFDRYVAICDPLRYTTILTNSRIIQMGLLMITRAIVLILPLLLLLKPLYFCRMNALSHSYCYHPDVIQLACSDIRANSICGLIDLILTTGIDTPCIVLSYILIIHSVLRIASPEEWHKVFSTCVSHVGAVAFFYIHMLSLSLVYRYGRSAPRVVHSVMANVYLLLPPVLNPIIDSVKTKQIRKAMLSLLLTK
# [14] = tested on: O51F2 Y341S
# Sequence of O51F2 Y341S (as listed by the source, stated change not applied): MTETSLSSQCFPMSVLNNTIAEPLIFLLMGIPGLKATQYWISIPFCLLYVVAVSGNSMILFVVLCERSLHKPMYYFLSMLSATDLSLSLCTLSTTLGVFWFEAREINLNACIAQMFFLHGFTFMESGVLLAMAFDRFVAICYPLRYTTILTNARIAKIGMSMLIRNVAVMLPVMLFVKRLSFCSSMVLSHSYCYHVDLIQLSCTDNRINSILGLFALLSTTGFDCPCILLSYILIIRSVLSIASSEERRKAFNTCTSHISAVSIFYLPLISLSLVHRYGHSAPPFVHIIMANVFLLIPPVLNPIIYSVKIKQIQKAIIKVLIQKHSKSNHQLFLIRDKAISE
# How it was run: as §1
# [15] = tested on: O51G1
# Sequence of O51G1 (as listed by the source): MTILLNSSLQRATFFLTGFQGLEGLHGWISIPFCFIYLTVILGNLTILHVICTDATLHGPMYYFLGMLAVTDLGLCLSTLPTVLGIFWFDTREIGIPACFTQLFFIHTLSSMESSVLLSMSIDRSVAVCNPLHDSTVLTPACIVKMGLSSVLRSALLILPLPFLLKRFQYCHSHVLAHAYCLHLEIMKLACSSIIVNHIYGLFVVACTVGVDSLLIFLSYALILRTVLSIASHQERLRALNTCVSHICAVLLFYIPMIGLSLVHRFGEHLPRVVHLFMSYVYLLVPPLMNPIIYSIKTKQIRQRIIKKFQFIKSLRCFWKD
# How it was run: as §1
# [16] = tested on: O51I1 V164L
# Sequence of O51I1 V164L (as listed by the source, stated change not applied): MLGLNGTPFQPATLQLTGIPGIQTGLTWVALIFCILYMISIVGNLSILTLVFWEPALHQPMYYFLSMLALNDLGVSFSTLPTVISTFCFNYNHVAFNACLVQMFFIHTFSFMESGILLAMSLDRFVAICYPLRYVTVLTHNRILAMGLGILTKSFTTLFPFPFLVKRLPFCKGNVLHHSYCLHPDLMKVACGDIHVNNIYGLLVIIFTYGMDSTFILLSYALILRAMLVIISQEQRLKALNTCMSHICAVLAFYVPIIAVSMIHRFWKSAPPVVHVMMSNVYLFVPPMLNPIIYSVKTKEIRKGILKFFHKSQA
# How it was run: as §1
# [17] = tested on: O51J1 R75H I202V
# How it was run: as §1
# [18] = tested on: O51L1
# How it was run: as §1
# Target sequence in this assay (as listed by the source): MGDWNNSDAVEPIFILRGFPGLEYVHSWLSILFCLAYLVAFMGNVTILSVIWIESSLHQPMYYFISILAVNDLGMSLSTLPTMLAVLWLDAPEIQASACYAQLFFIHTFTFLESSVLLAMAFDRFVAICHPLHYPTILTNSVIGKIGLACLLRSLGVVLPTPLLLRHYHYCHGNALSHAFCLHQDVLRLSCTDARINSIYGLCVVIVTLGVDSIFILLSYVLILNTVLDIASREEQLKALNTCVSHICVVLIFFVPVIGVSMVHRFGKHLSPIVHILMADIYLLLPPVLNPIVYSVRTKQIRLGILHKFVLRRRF
# [19] = tested on: O51L1; remark: listed apart in the source
# How it was run: as §1
# Target sequence in this assay (as listed by the source): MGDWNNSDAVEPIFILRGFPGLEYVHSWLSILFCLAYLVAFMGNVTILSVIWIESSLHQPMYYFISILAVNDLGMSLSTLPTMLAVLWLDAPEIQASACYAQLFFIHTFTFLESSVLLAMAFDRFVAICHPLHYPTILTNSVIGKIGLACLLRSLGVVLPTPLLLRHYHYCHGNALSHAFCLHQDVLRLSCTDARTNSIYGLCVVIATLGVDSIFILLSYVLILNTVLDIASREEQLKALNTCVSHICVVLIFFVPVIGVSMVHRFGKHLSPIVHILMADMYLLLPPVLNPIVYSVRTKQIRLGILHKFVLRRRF
# [20] = tested on: O51T1
# Sequence of O51T1 (as listed by the source): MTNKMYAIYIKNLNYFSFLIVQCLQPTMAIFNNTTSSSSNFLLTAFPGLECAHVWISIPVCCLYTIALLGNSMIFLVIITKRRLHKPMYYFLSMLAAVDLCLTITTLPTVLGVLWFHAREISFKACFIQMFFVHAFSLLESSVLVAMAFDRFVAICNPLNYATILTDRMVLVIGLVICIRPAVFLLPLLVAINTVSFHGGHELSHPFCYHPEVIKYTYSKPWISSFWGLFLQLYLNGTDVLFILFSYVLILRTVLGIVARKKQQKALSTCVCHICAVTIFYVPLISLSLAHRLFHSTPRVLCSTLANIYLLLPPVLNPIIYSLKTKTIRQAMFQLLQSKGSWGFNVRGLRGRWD
# How it was run: as §1
# Sequence of O4F15 A272T (as listed by the source, stated change not applied): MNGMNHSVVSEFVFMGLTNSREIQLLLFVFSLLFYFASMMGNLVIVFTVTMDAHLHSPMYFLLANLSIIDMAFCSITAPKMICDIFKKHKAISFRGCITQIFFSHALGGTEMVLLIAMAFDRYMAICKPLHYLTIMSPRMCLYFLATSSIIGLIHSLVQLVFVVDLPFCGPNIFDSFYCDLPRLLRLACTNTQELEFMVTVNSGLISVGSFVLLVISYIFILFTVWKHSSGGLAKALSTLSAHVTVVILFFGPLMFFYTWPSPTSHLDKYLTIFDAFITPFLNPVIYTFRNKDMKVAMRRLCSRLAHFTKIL
smiles,measurement,setting,value
C=CCOC(=O)Cc1ccccc1,odorant receptor agonist call,[1],inactive
same,odorant receptor agonist call,[2],inactive
same,odorant receptor agonist call,[3],inactive
same,odorant receptor agonist call,[4],inactive
same,odorant receptor agonist call,[5],inactive
same,odorant receptor agonist call,[6],inactive
same,odorant receptor agonist call,[7],inactive
same,odorant receptor agonist call,[8],inactive
same,odorant receptor agonist call,[9],inactive
same,odorant receptor agonist call,[10],inactive
same,odorant receptor agonist call,[11],inactive
same,odorant receptor agonist call,[12],inactive
same,odorant receptor agonist call,[13],inactive
same,odorant receptor agonist call,[14],inactive
same,odorant receptor agonist call,[15],inactive
same,odorant receptor agonist call,[16],inactive
same,odorant receptor agonist call,[17],inactive
same,odorant receptor agonist call,[18],active
same,odorant receptor agonist call,[19],active
same,odorant receptor agonist call,[20],inactive
